{"source": "ChEMBL document CHEMBL1154183", "about": "“Structure-based optimization of potent and selective inhibitors of the tyrosine kinase erythropoietin producing human hepatocellular carcinoma receptor B4 (EphB4)” (J Med Chem, 2009)", "key": {"[1]": {"biological_target": "Serine/threonine-protein kinase D1 (Homo sapiens) (UniProt Q15139)", "test": "Inhibition of PKD1 assessed as remaining enzyme activity at 3 uM relative to DMSO"}, "[2]": {"biological_target": "NUAK family SNF1-like kinase 1 (Homo sapiens) (UniProt O60285)", "test": "Inhibition of NUAK1 assessed as remaining enzyme activity at 3 uM relative to DMSO", "in_short": "(§1)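 Radiometric kinase assay run robotically at room temperature for 30 min. Contained 10 mM magnesium acetate and [γ-33P]ATP (800 cpm/pmol) at 5, 20 or 50 μM, chosen per kinase to be at or below its ATP Km. Reactions were started with MgATP, stopped with orthophosphoric acid and spotted onto P81 filters. Result is mean % activity of duplicates at one inhibitor concentration versus DMSO control.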"}, "[3]": {"biological_target": "RAC-alpha serine/threonine-protein kinase (Homo sapiens) (UniProt P31749)", "test": "Inhibition of PKBalpha assessed as remaining enzyme activity at 3 uM relative to DMSO", "in_short": "as §1"}, "[4]": {"biological_target": "Serine/threonine-protein kinase pim-3 (Homo sapiens) (UniProt Q86V86)", "test": "Inhibition of PIM3 assessed as remaining enzyme activity at 3 uM relative to DMSO", "in_short": "as §1"}, "[5]": {"biological_target": "Mitogen-activated protein kinase 13 (Homo sapiens) (UniProt O15264)", "sequence (O15264 whole entry)": "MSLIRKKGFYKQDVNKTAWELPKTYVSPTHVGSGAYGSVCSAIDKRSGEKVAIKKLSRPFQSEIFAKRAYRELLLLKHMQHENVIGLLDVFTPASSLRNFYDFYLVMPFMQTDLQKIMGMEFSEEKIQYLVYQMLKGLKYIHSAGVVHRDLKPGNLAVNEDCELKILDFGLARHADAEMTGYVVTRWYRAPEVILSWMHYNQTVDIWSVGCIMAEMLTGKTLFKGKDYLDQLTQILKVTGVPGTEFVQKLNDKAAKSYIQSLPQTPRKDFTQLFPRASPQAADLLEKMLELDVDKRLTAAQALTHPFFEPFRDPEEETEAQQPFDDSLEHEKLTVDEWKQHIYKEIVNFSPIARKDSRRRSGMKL", "test": "Inhibition of p38delta assessed as remaining enzyme activity at 3 uM relative to DMSO"}, "[6]": {"biological_target": "Serine/threonine-protein kinase BRSK2 (Homo sapiens) (UniProt Q8IWQ3)", "test": "Inhibition of BRSK2 assessed as remaining enzyme activity at 3 uM relative to DMSO", "in_short": "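Panel assay run robotically at room temperature for 30 min with 10 mM magnesium acetate and [γ-33P]ATP (800 cpm/pmol) at 5, 20 or 50 μM, chosen per kinase to be at or below its ATP Km. Reactions were started with MgATP, stopped with orthophosphoric acid and spotted on P81 filters. Activity is the mean of duplicates at a single inhibitor concentration, as % of DMSO control.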"}, "[7]": {"biological_target": "Dual specificity tyrosine-phosphorylation-regulated kinase 1A (Homo sapiens) (UniProt Q13627)", "test": "Inhibition of DYRK1A assessed as remaining enzyme activity at 3 uM relative to DMSO"}, "[8]": {"biological_target": "Interleukin-1 receptor-associated kinase 4 (Homo sapiens) (UniProt Q9NWZ3)", "test": "Inhibition of IRAK4 assessed as remaining enzyme activity at 3 uM relative to DMSO", "in_short": "(§2)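 Dundee kinase panel, radiometric: [γ-33P]ATP (800 cpm/pmol) at 5, 20 or 50 μM, at or below each kinase's ATP Km; 10 mM magnesium acetate; robotic, room temperature, 30 min. Reactions started with MgATP, stopped with orthophosphoric acid, spotted onto P81 filters. Inhibitor tested at a single concentration; mean % activity of duplicates relative to DMSO control.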"}, "[9]": {"biological_target": "Serine/threonine-protein kinase 26 (Homo sapiens) (UniProt Q9P289)", "sequence (Q9P289 2-416 limits assumed)": "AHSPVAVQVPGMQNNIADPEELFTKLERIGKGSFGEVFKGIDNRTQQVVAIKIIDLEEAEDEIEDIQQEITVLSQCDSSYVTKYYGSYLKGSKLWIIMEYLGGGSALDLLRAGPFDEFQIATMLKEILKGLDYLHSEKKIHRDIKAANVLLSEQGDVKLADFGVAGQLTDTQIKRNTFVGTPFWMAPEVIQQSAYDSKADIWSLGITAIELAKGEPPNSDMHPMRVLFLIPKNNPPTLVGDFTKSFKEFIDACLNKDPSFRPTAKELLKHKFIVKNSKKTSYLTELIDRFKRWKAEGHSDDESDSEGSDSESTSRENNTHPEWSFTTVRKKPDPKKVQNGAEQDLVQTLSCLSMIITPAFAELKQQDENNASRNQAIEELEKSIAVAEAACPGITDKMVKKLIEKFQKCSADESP", "test": "Inhibition of MST4 assessed as remaining enzyme activity at 3 uM relative to DMSO", "in_short": "as §1"}, "[10]": {"biological_target": "Receptor tyrosine-protein kinase erbB-4 (Homo sapiens) (UniProt Q15303)", "sequence (Q15303 whole entry)": "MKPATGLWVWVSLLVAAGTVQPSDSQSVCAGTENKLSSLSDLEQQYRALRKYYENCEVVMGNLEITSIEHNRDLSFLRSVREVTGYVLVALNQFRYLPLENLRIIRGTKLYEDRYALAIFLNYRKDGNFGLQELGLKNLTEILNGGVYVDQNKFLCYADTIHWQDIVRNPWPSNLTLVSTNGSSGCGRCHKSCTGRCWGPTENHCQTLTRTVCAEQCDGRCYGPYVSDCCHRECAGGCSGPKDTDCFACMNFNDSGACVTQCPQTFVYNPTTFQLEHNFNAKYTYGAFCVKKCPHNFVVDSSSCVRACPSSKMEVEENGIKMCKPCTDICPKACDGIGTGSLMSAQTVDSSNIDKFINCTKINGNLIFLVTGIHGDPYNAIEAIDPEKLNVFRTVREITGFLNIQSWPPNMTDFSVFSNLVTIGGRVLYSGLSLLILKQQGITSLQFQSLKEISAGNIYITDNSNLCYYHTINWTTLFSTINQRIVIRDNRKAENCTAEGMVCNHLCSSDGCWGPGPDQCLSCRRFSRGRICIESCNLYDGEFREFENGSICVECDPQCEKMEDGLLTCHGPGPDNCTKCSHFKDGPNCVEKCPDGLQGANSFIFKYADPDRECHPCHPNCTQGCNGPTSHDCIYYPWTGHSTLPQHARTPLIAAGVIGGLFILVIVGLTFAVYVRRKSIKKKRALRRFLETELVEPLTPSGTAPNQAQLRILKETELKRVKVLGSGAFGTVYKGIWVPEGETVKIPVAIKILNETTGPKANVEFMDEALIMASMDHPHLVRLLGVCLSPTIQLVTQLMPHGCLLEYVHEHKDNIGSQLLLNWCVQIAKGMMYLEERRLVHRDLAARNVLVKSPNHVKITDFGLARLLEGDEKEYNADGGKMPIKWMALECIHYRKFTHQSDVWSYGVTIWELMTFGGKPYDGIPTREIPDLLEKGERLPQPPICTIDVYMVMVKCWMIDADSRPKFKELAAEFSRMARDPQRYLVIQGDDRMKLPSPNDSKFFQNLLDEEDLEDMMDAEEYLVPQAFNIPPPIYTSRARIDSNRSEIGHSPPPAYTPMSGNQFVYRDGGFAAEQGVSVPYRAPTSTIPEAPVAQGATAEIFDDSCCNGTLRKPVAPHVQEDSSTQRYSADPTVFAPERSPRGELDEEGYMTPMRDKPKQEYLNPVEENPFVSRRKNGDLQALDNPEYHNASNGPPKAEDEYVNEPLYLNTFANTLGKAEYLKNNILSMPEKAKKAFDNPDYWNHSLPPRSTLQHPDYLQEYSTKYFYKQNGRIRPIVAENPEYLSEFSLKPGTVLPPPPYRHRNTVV", "test": "Inhibition of HER4 assessed as remaining enzyme activity at 3 uM relative to DMSO", "in_short": "as §2"}, "[11]": {"biological_target": "Fibroblast growth factor receptor 1 (Homo sapiens) (UniProt P11362)", "sequence (P11362 22-822 limits assumed)": "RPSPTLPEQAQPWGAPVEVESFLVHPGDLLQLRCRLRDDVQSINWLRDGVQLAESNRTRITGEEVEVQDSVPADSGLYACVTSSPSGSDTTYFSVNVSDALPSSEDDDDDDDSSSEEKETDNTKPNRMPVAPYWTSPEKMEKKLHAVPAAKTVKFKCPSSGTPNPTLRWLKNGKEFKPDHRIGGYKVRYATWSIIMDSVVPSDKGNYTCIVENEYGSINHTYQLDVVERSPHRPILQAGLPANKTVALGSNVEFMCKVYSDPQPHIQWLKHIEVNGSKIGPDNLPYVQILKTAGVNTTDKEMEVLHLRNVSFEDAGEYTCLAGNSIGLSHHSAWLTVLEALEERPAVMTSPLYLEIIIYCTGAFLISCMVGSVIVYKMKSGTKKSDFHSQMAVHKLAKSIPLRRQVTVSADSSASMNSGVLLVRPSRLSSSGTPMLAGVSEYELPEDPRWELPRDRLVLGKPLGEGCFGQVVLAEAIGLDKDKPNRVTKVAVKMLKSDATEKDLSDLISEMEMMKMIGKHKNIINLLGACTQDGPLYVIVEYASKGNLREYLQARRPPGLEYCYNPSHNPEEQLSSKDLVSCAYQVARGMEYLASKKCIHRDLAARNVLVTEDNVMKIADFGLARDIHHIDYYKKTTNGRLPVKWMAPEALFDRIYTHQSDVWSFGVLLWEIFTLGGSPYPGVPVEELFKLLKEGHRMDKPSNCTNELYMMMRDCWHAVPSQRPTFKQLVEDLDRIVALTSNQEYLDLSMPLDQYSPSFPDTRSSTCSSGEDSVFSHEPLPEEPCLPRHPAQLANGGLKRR", "test": "Inhibition of FGF-R1 assessed as remaining enzyme activity at 1 uM relative to DMSO", "in_short": "as §2"}, "[12]": {"biological_target": "Fibroblast growth factor receptor 3 (Homo sapiens) (UniProt P22607)", "test": "Binding affinity to FGFR3 assessed as percentage of kinase remaining bound to the bead at 1 uM by T7 phage display based binding assay", "in_short": "(§3)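 Competition binding assay run by a contract lab. Each kinase was expressed as a fusion to T7 phage, full-length for small kinases and catalytic domain for large ones. Phage were mixed with an immobilized known kinase inhibitor on streptavidin magnetic beads and with test compound at a single 1 μM. Kinase/phage still bound to the beads was quantified by qPCR and expressed as % of DMSO control.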"}, "[13]": {"biological_target": "Tyrosine-protein kinase HCK (Homo sapiens) (UniProt P08631)", "test": "Binding affinity to HCK assessed as percentage of kinase remaining bound to the bead at 1 uM by T7 phage display based binding assay", "in_short": "as §3"}, "[14]": {"biological_target": "Calcium/calmodulin-dependent protein kinase kinase 2 (Homo sapiens) (UniProt Q96RR4)", "test": "Inhibition of CAMKKbeta assessed as remaining enzyme activity at 1 uM relative to DMSO", "in_short": "as §2"}, "[15]": {"biological_target": "Platelet-derived growth factor receptor beta (Homo sapiens) (UniProt P09619)", "test": "Binding affinity to PDGFRB assessed as percentage of kinase remaining bound to the bead at 1 uM by T7 phage display based binding assay", "in_short": "as §3"}, "[16]": {"biological_target": "Ribosomal protein S6 kinase alpha-6 (Homo sapiens) (UniProt Q9UK32)", "sequence (Q9UK32 whole entry, the tested form may be a part)": "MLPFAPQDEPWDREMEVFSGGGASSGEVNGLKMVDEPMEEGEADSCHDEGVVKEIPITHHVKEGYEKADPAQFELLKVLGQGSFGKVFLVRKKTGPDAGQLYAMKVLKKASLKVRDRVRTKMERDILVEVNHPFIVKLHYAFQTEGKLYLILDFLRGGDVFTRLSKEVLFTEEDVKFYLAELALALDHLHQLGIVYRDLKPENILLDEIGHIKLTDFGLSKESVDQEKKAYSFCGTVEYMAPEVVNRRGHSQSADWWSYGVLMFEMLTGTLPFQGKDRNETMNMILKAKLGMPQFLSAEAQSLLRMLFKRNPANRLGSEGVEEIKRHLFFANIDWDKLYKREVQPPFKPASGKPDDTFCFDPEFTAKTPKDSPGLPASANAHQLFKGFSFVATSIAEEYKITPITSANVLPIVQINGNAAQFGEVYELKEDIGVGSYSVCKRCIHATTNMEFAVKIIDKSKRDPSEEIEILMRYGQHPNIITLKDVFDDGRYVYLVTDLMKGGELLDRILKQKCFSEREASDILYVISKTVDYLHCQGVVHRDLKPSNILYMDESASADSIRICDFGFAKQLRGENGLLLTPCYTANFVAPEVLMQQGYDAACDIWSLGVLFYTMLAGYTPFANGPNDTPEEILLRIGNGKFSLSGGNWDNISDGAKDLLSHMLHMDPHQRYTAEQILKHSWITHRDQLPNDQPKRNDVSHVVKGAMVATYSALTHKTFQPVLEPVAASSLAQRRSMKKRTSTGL", "test": "Binding affinity to RSK4 kinase domain 2 C-terminal assessed as percentage of kinase remaining bound to the bead at 1 uM by T7 phage display based binding assay", "in_short": "as §3"}, "[17]": {"biological_target": "Mitogen-activated protein kinase 13 (Homo sapiens) (UniProt O15264)", "test": "Inhibition of p38delta assessed as remaining enzyme activity at 1 uM relative to DMSO"}, "[18]": {"biological_target": "Mast/stem cell growth factor receptor Kit (Homo sapiens) (UniProt P10721)", "test": "Binding affinity to KIT assessed as percentage of kinase remaining bound to the bead at 1 uM by T7 phage display based binding assay", "in_short": "as §3"}, "[19]": {"biological_target": "Ephrin type-A receptor 3 (Homo sapiens, UniProt P29320)", "test": "Inhibition of EphA3 by [gamma33-P]ATP based assay", "in_short": "(§4)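 Radiometric [γ-33P]ATP kinase assay against Eph kinases, following a protocol similar to the Mg-acetate/MgATP filter-binding method.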"}, "[20]": {"biological_target": "Ephrin type-B receptor 1 (Homo sapiens, UniProt P54762)", "test": "Inhibition of EphB1 by [gamma33-P]ATP based assay", "in_short": "as §4"}, "[21]": {"biological_target": "Mitogen-activated protein kinase 14 (Homo sapiens) (UniProt Q16539)", "test": "Inhibition of p38alpha assessed as remaining enzyme activity at 1 uM relative to DMSO"}, "[22]": {"biological_target": "Serine/threonine-protein kinase NLK (Homo sapiens) (UniProt Q9UBE8)", "test": "Binding affinity to NLK assessed as percentage of kinase remaining bound to the bead at 1 uM by T7 phage display based binding assay", "in_short": "as §3"}, "[23]": {"biological_target": "Ephrin type-B receptor 2 (Homo sapiens, UniProt P29323)", "sequence (P29323 whole entry)": "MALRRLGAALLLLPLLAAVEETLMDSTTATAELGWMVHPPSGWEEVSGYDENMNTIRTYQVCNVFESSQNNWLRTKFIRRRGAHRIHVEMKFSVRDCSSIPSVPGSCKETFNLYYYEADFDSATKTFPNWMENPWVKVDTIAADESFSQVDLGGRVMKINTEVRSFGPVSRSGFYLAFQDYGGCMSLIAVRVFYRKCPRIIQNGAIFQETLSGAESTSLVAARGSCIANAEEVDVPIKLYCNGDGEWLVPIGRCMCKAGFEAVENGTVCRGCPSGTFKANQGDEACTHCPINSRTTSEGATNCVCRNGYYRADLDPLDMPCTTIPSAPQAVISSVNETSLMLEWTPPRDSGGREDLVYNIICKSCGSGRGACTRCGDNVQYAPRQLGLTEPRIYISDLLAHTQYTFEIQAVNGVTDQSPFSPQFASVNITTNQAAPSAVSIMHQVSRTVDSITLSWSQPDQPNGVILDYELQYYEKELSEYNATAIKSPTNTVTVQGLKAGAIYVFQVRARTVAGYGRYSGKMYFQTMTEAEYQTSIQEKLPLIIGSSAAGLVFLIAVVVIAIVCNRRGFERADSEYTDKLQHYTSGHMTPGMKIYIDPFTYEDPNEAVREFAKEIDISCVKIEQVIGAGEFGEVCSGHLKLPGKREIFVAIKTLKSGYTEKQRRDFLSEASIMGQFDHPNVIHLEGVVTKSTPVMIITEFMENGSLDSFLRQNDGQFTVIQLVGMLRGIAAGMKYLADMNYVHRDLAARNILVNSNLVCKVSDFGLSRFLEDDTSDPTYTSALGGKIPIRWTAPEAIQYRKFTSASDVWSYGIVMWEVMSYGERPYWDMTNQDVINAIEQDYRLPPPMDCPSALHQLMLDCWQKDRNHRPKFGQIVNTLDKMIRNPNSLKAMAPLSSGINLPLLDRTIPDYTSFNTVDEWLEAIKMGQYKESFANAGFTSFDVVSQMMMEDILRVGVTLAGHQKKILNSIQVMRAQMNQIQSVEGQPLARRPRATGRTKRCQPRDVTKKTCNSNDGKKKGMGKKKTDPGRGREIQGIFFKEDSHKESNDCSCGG", "test": "Inhibition of EphB2 by [gamma33-P]ATP based assay", "in_short": "as §4"}, "[24]": {"biological_target": "Serine/threonine-protein kinase PAK 6 (Homo sapiens) (UniProt Q9NQU5)", "test": "Inhibition of PAK6 assessed as remaining enzyme activity at 1 uM relative to DMSO", "in_short": "as §1"}, "[25]": {"biological_target": "Serine/threonine-protein kinase Nek2 (Homo sapiens) (UniProt P51955)", "test": "Inhibition of NEK2alpha assessed as remaining enzyme activity at 1 uM relative to DMSO", "in_short": "as §1"}, "[26]": {"biological_target": "Ephrin type-A receptor 6 (Homo sapiens) (UniProt Q9UF33)", "test": "Binding affinity to EPHA6 assessed as percentage of kinase remaining bound to the bead at 1 uM by T7 phage display based binding assay", "in_short": "as §3"}, "[27]": {"biological_target": "Serine/threonine-protein kinase PLK1 (Homo sapiens) (UniProt P53350)", "test": "Inhibition of PLK1 assessed as remaining enzyme activity at 1 uM relative to DMSO"}, "[28]": {"biological_target": "Receptor-interacting serine/threonine-protein kinase 2 (Homo sapiens) (UniProt O43353)", "test": "Binding affinity to RIPK2 assessed as percentage of kinase remaining bound to the bead at 1 uM by T7 phage display based binding assay", "in_short": "as §3"}}}
{"smiles": "COc1ccccc1-n1c(-c2ccccc2C)cn2c3c(=O)[nH]c(=O)n(C)c3nc12", "values": [{"measurement": "Activity", "setting": "[1]", "value": 100, "unit": "%"}, {"measurement": "Activity", "setting": "[2]", "value": 140, "unit": "%"}, {"measurement": "Activity", "setting": "[3]", "value": 97, "unit": "%"}, {"measurement": "Activity", "setting": "[4]", "value": 111, "unit": "%"}, {"measurement": "Activity", "setting": "[5]", "value": 94, "unit": "%"}, {"measurement": "Activity", "setting": "[6]", "value": 81, "unit": "%"}, {"measurement": "Activity", "setting": "[7]", "value": 99, "unit": "%"}, {"measurement": "Activity", "setting": "[8]", "value": 93, "unit": "%"}, {"measurement": "Activity", "setting": "[9]", "value": 83, "unit": "%"}, {"measurement": "Activity", "setting": "[10]", "value": 45, "unit": "%"}]}
{"smiles": "COc1ccccc1-n1c(-c2cc(O)ccc2C)cn2c3c(=O)[nH]c(=O)n(C)c3nc12", "values": [{"measurement": "Activity", "setting": "[11]", "value": 62, "unit": "%"}, {"measurement": "Activity", "setting": "[12]", "value": 89, "unit": "%"}, {"measurement": "Activity", "setting": "[13]", "value": 0.6, "unit": "%"}, {"measurement": "Activity", "setting": "[14]", "value": 104, "unit": "%"}, {"measurement": "Activity", "setting": "[15]", "value": 53, "unit": "%"}, {"measurement": "Activity", "setting": "[16]", "value": 5.8, "unit": "%"}, {"measurement": "Activity", "setting": "[17]", "value": 86, "unit": "%"}, {"measurement": "Activity", "setting": "[18]", "value": 88, "unit": "%"}, {"measurement": "IC50", "setting": "[19]", "value": 40, "unit": "nM"}, {"measurement": "IC50", "setting": "[20]", "value": 1.1, "unit": "nM"}, {"measurement": "Activity", "setting": "[21]", "value": 97, "unit": "%"}, {"measurement": "Activity", "setting": "[22]", "value": 83, "unit": "%"}, {"measurement": "IC50", "setting": "[23]", "value": 1.2, "unit": "nM"}, {"measurement": "Activity", "setting": "[24]", "value": 92, "unit": "%"}, {"measurement": "Activity", "setting": "[25]", "value": 123, "unit": "%"}, {"measurement": "Activity", "setting": "[26]", "value": 40, "unit": "%"}, {"measurement": "Activity", "setting": "[27]", "value": 93, "unit": "%"}, {"measurement": "Activity", "setting": "[28]", "value": 2.9, "unit": "%"}]}
